{
  "source": "ChEMBL document CHEMBL3097988",
  "about": "“Synthesis and characterization of new N-(4-(4-chloro-1H-imidazol-1-yl)-3-methoxyphenyl)amide/sulfonamide derivatives as possible antimicrobial and antitubercular agents” (2014)",
  "data": [
    {"tested_on": "Mycobacterium tuberculosis", "test": "Antimicrobial activity against multi drug-resistant Mycobacterium tuberculosis after 7 days by resazurin assay", "assay_type": "functional", "conditions": "168 h", "in_short": "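Resazurin microtitre assay. Cultures were grown in Middlebrook 7H9 with 10% OADC and added to fresh medium in 96-well plates. Test compounds came from 2 mg/mL DMF stocks, with DMF-only controls. Plates were incubated 7 days at 37 °C, then resazurin was added and read after 1 h at 37 °C. MIC was the lowest concentration preventing the blue-to-pink change.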", "units": {"MIC": "µg/mL"}, "values": [
      {"smiles": "COc1cc(F)c(C(=O)Nc2ccc(-n3cnc(Cl)c3)c(OC)c2)c(F)c1", "MIC": "> 50"},
      {"smiles": "COc1cc(NS(=O)(=O)c2c(F)ccc(C(F)(F)F)c2Cl)ccc1-n1cnc(Cl)c1", "MIC": 6.25},
      {"smiles": "COc1cc(NC(=O)c2cccs2)ccc1-n1cnc(Cl)c1", "MIC": "> 50"},
      {"smiles": "COc1cc(NC(=O)c2cccc([N+](=O)[O-])c2Cl)ccc1-n1cnc(Cl)c1", "MIC": "> 50"},
      {"smiles": "COc1cc(NC(=O)c2ccc(Cl)cc2Cl)ccc1-n1cnc(Cl)c1", "MIC": 25},
      {"smiles": "COc1ccc(S(=O)(=O)Nc2ccc(-n3cnc(Cl)c3)c(OC)c2)cc1OC", "MIC": "> 50"},
      {"smiles": "COc1cc(NC(=O)c2cc(F)cc(C(F)(F)F)c2)ccc1-n1cnc(Cl)c1", "MIC": "> 50"},
      {"smiles": "COc1cc(NC(=O)c2ccco2)ccc1-n1cnc(Cl)c1", "MIC": "> 50"},
      {"smiles": "COc1cc(NS(=O)(=O)c2cccs2)ccc1-n1cnc(Cl)c1", "MIC": "> 50"},
      {"smiles": "COc1cc(NC(=O)C2(c3ccc(Cl)cc3)CC2)ccc1-n1cnc(Cl)c1", "MIC": 25},
      {"smiles": "COc1cc(NC(=O)c2c(F)ccc(C(F)(F)F)c2Cl)ccc1-n1cnc(Cl)c1", "MIC": 25},
      {"smiles": "COc1cc(NC(=O)c2ccccc2)ccc1-n1cnc(Cl)c1", "MIC": 25},
      {"smiles": "NNC(=O)c1ccncc1", "note": "[ISONIAZID]", "MIC": 12.5},
      {"smiles": "COc1cc(NC(=O)c2ccc(C(F)(F)F)cc2)ccc1-n1cnc(Cl)c1", "MIC": "> 50"},
      {"smiles": "CO[C@H]1/C=C/O[C@@]2(C)Oc3c(C)c(O)c4c(O)c(c(/C=N/N5CCN(C)CC5)c(O)c4c3C2=O)NC(=O)/C(C)=C\\C=C\\[C@H](C)[C@H](O)[C@@H](C)[C@@H](O)[C@@H](C)[C@H](OC(C)=O)[C@@H]1C", "note": "[RIFAMPIN]", "MIC": 25},
      {"smiles": "COc1cc(NS(=O)(=O)c2ccc(Cl)cc2Cl)ccc1-n1cnc(Cl)c1", "MIC": "> 50"},
      {"smiles": "COc1cc(NS(=O)(=O)c2ccc([N+](=O)[O-])cc2)ccc1-n1cnc(Cl)c1", "MIC": 6.25},
      {"smiles": "COc1cc(NC(=O)Cc2cccc(C(F)(F)F)c2)ccc1-n1cnc(Cl)c1", "MIC": "> 50"},
      {"smiles": "COc1cc(F)c(S(=O)(=O)Nc2ccc(-n3cnc(Cl)c3)c(OC)c2)c(C(F)(F)F)c1", "MIC": 25},
      {"smiles": "COc1cc(NC(=O)c2cccc(C(C)C#N)c2)ccc1-n1cnc(Cl)c1", "note": "(centres undefined)", "MIC": "> 50"},
      {"smiles": "COc1cc(NS(=O)(=O)c2cccc(C(C)C#N)c2)ccc1-n1cnc(Cl)c1", "note": "(centres undefined)", "MIC": 25},
      {"smiles": "COc1cc(NS(=O)(=O)c2ccccc2)ccc1-n1cnc(Cl)c1", "MIC": 25},
      {"smiles": "COc1cc(NS(=O)(=O)c2cccc([N+](=O)[O-])c2Cl)ccc1-n1cnc(Cl)c1", "MIC": 25},
      {"smiles": "COc1cc(NS(=O)(=O)c2ccco2)ccc1-n1cnc(Cl)c1", "MIC": 25},
      {"smiles": "COc1cc(NS(=O)(=O)c2cc(F)cc(C(F)(F)F)c2)ccc1-n1cnc(Cl)c1", "MIC": 6.25},
      {"smiles": "COc1cc(NS(=O)(=O)Cc2cccc(C(F)(F)F)c2)ccc1-n1cnc(Cl)c1", "MIC": "> 50"},
      {"smiles": "COc1cc(NS(=O)(=O)C2(c3ccc(Cl)cc3)CC2)ccc1-n1cnc(Cl)c1", "MIC": "> 50"},
      {"smiles": "COc1cc(NS(=O)(=O)c2ccc(C(F)(F)F)cc2)ccc1-n1cnc(Cl)c1", "MIC": 6.25},
      {"smiles": "COc1cc(NC(=O)c2ccc([N+](=O)[O-])cc2)ccc1-n1cnc(Cl)c1", "MIC": "> 50"}
    ]}
  ]
}
